# Calls of active or inactive are those of the source. No cut-off for these calls is given here.
# Legend:
# [1] = molecular target: T1, Somatostatin receptor type 3 (Mus musculus, UniProt P30935); assay: Displacement of [125I]SS-14 from mouse SST3 receptor expressed in CHO cells after 60 mins by scintillation counting; assay type: cell-based
# How it was run: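 Competition binding at mouse sst3, read at steady-state equilibrium. Read-out is IC50.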
# Mus musculus [2] = assay: Dose normalized AUC in C57BL/6N mouse at 2 mg/kg, po; assay type: ADME, organism-based; set-up: dose 2 mg/kg, route oral; details: in vivo
# Mus musculus [3] = assay: Antidiabetic activity in lean C57BL/6N mouse assessed as reduction in dextrose-induced glucose excursion at 2 mg/kg, po administered 1 hr before dextrose challenge measured by oral glucose tolerance test; assay type: functional; set-up: scale not given: the % may be the effect or the level left
# How it was run: (§1)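 Lean C57BL/6N Tac mice were fasted 5–6 h, then given test agent at 2 or 10 mg/kg 1 h before a dextrose challenge. Glucose tolerance was tested with ip dextrose (ipGTT) or oral dextrose (OGTT). Blood glucose excursion was followed and compared with dextrose alone.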
# Mus musculus [4] = assay: Antidiabetic activity in lean C57BL/6N mouse assessed as reduction in dextrose-induced glucose excursion at 10 mg/kg, po administered 1 hr before dextrose challenge measured by oral glucose tolerance test; assay type: functional; set-up: scale not given: the % may be the effect or the level left; how it was run: as §1
# [5] = Oral bioavailability in C57BL/6N mouse at 2 mg/kg; assay type: ADME, organism-based; details: in vivo
# [6] = Activation of glucose-stimulated insulin secretion in C57BL/6J mouse pancreatic islets at 10 uM after 1 hr by ELISA in presence of 16 mM glucose and 50 nM sst3 agonist octreotide; assay type: functional; details: Pancreatic islet
# How it was run: (§2)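 Pancreatic islets were isolated from normal C57BL/6J mice. Insulin secretion was measured at 2 and 16 mM glucose. Treatments were test agent at 10 μM, octreotide at 50 nM, the two combined, DMSO as negative control and GLP-1 at 10 nM as positive control. n = 4.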
# [7] = Activation of glucose-stimulated insulin secretion in C57BL/6J mouse pancreatic islets at 10 uM after 1 hr by ELISA in presence of 2 mM glucose; assay type: functional; details: Pancreatic islet; how it was run: as §2
# [8] = molecular target: Voltage-gated L-type calcium channel (Homo sapiens, UniProt Q13936+Q13698+Q01668+O60840); assay: Binding affinity to L-type calcium channel
# [9] = Activation of glucose-stimulated insulin secretion in C57BL/6J mouse pancreatic islets at 10 uM after 1 hr by ELISA in presence of 16 mM glucose relative to DMSO; assay type: functional; details: Pancreatic islet; how it was run: as §2
# [10] = molecular target: Somatostatin receptor type 4 (Mus musculus, UniProt P49660); assay: Binding affinity to mouse SST4 receptor expressed in CHO cells; assay type: cell-based
# Sequence of Somatostatin receptor type 4 (Mus musculus, UniProt P49660) (P49660 as listed by the source): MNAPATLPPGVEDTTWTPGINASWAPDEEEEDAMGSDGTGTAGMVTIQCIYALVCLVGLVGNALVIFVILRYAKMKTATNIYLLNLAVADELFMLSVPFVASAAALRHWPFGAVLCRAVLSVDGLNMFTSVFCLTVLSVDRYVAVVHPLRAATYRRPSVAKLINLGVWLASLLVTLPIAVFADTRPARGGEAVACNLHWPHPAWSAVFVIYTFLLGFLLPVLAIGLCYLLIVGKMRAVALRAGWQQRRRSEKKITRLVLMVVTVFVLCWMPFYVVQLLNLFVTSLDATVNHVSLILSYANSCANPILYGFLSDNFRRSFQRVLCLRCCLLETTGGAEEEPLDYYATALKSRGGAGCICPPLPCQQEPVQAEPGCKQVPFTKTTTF
# [11] = molecular target: T2, Somatostatin receptor type 5 (Mus musculus, UniProt O08858); assay: Binding affinity to mouse SST5 receptor expressed in CHO cells; assay type: cell-based
# T2 sequence (O08858 whole entry): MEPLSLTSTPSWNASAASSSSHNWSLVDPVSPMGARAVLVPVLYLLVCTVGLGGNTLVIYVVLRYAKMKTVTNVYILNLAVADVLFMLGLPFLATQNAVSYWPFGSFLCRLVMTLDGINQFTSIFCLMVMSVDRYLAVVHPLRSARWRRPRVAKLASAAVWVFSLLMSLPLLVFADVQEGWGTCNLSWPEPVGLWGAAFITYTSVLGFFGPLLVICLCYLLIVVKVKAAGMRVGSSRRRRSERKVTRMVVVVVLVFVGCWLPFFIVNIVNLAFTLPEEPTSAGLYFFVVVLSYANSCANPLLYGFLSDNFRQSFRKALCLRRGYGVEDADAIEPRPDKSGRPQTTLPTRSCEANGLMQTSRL
# [12] = molecular target: Somatostatin receptor type 2 (Mus musculus, UniProt P30875); assay: Binding affinity to mouse SST2 receptor expressed in CHO cells; assay type: cell-based
# Sequence of Somatostatin receptor type 2 (Mus musculus, UniProt P30875) (P30875 whole entry): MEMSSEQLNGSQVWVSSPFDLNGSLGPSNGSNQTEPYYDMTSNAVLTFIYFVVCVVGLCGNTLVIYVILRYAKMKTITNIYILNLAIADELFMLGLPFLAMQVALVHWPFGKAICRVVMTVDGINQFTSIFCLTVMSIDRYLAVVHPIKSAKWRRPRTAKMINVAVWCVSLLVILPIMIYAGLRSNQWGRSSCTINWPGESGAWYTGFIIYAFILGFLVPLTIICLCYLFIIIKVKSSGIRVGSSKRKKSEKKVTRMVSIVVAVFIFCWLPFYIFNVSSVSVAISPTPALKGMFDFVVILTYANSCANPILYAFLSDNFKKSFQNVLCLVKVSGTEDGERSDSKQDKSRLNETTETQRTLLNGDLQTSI
# Mus musculus [13] = assay: Antidiabetic activity in sst3-wild-type lean C57BL/6N mouse assessed as reduction in dextrose-induced glucose excursion at 10 mg/kg, po administered 1 hr before dextrose challenge measured by intraperitoneal glucose tolerance test; assay type: functional; set-up: scale not given: the % may be the effect or the level left
# How it was run: (§3)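 Wild-type and sst3 knockout mice were studied side by side in an ipGTT. They were predosed with 10 mg/kg 1 h before a 2 g/kg dextrose challenge. Read-out was total blood glucose AUC, compared with dextrose alone.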
# [14] = Clearance in C57BL/6N mouse at 1 mg/kg, iv and 2 mg/kg, po; assay type: ADME, organism-based; details: in vivo
# [15] = molecular target: Somatostatin receptor type 5 (Homo sapiens, UniProt P35346); assay: Binding affinity to human SST5 receptor expressed in CHO cells; assay type: cell-based
# Sequence of Somatostatin receptor type 5 (Homo sapiens, UniProt P35346) (P35346 whole entry): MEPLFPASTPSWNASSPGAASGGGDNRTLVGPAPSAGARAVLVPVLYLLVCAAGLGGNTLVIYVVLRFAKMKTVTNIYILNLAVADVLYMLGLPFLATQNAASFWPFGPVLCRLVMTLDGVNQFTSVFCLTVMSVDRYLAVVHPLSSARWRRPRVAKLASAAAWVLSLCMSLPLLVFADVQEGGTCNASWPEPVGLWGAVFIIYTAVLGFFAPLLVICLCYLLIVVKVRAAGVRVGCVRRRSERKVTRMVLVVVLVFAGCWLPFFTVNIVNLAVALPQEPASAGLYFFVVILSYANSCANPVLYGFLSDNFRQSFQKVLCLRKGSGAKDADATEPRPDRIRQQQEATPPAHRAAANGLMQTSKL
# Mus musculus [16] = assay: Antidiabetic activity in wild-type lean C57BL/6N mouse assessed as elevation in plasma insulin level at 10 mg/kg, po administered 1 hr before dextrose challenge measured after 10 mins; assay type: functional
# How it was run: (§4)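 Wild-type and sst3 knockout mice were predosed at −60 min with 10 mg/kg, then given a dextrose challenge. Plasma insulin was measured 10 min after dextrose. n = 5.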
# [17] = molecular target: T3, Somatostatin receptor type 3 (Homo sapiens, UniProt P32745); assay type: functional, cell-based, CHO
# T3 sequence (P32745 whole entry): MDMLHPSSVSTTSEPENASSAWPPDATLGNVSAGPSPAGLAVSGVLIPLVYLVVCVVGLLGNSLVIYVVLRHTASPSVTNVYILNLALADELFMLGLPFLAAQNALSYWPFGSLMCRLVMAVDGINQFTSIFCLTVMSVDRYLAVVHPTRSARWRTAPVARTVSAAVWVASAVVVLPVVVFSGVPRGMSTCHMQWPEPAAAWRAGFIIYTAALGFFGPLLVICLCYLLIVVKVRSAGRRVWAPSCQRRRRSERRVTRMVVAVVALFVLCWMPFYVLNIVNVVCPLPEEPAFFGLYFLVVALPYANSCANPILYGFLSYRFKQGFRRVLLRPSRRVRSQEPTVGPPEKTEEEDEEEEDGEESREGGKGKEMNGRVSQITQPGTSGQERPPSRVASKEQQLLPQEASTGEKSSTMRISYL
# [18] = Half life in C57BL/6N mouse at 1 mg/kg, iv and 2 mg/kg, po; assay type: ADME, organism-based; details: in vivo
# Mus musculus [19] = assay: Antidiabetic activity in lean C57BL/6N mouse assessed as reduction in dextrose-induced glucose excursion at 10 mg/kg, po administered 1 hr before dextrose challenge measured by intraperitoneal glucose tolerance test; assay type: functional; set-up: scale not given: the % may be the effect or the level left; how it was run: as §1
# Mus musculus [20] = assay: Antidiabetic activity in sst3-knockout lean C57BL/6N mouse assessed as elevation in plasma insulin level at 10 mg/kg, po administered 1 hr before dextrose challenge measured after 10 mins; assay type: functional, organism-based; set-up: dose 10 mg/kg; how it was run: as §4
# [21] = molecular target: T1, Somatostatin receptor type 3; assay: Antagonist activity at mouse SST3 receptor expressed in CHO cells assessed as inhibition of forskolin/SS-14-stimulated cAMP accumulation preincubated for 15 mins before SS-14 challenge measured after 1 hr by time-resolved fluorescence analysis; assay type: functional, cell-based
# How it was run: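 Functional antagonism at mouse sst3 against SS-14, run as a cAMP accumulation challenge after the test molecule is prebound. Read-out is IC50.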
# [22] = molecular target: Somatostatin receptor type 1 (Homo sapiens, UniProt P30872); assay: Binding affinity to human SST1 receptor expressed in CHO cells; assay type: cell-based
# Sequence of Somatostatin receptor type 1 (Homo sapiens, UniProt P30872) (P30872 whole entry): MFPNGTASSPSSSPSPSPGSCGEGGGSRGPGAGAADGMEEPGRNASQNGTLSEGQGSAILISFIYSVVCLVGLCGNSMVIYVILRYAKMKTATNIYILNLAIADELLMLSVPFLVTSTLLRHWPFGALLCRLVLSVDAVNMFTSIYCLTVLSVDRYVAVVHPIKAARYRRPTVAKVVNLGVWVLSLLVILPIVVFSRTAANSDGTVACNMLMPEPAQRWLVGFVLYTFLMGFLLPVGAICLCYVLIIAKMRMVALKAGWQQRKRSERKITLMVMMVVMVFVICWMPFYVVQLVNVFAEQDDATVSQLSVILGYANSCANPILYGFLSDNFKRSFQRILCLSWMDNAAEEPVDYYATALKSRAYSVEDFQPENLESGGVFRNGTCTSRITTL
# [23] = molecular target: Somatostatin receptor type 1 (Mus musculus, UniProt P30873); assay: Binding affinity to mouse SST1 receptor expressed in CHO cells; assay type: cell-based
# Sequence of Somatostatin receptor type 1 (Mus musculus, UniProt P30873) (P30873 whole entry): as the sequence (P30872 whole entry) above, with G25A, G26C, A32S, T385A, T389S counted along it
# Mus musculus [24] = assay: Antidiabetic activity in lean C57BL/6N mouse assessed as reduction in dextrose-induced glucose excursion at 2 mg/kg, po administered 1 hr before dextrose challenge measured by intraperitoneal glucose tolerance test; assay type: functional; set-up: scale not given: the % may be the effect or the level left; how it was run: as §1
# [25] = molecular target: Somatostatin receptor type 4 (Homo sapiens, UniProt P31391); assay: Binding affinity to human SST4 receptor expressed in CHO cells; assay type: cell-based
# Sequence of Somatostatin receptor type 4 (Homo sapiens, UniProt P31391) (P31391 whole entry): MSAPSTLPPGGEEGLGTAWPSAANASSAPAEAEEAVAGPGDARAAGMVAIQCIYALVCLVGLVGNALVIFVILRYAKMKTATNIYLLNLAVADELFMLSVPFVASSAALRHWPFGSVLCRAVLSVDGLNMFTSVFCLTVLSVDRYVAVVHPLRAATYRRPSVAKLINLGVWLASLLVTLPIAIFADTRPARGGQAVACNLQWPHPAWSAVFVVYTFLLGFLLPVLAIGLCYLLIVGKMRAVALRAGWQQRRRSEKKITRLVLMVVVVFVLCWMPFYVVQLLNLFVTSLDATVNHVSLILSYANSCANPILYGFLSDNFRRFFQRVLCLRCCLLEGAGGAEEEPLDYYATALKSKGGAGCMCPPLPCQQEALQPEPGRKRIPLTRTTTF
# [26] = Volume of distribution at steady state in C57BL/6N mouse at 1 mg/kg, iv and 2 mg/kg, po; assay type: ADME, organism-based; details: in vivo, read-out: Vdss
# [27] = molecular target: T3, Somatostatin receptor type 3; assay: Displacement of [125I]SS-14 from human SST3 receptor expressed in CHO cells after 60 mins by scintillation counting; assay type: cell-based
# Mus musculus [28] = assay: Antidiabetic activity in sst3-knockout lean C57BL/6N mouse assessed as reduction in dextrose-induced glucose excursion at 10 mg/kg, po administered 1 hr before dextrose challenge measured by intraperitoneal glucose tolerance test; assay type: functional, organism-based; set-up: dose 10 mg/kg; how it was run: as §3
# [29] = molecular target: Somatostatin receptor type 2 (Homo sapiens, UniProt P30874); assay: Binding affinity to human SST2 receptor expressed in CHO cells; assay type: cell-based
# Sequence of Somatostatin receptor type 2 (Homo sapiens, UniProt P30874) (P30874 whole entry): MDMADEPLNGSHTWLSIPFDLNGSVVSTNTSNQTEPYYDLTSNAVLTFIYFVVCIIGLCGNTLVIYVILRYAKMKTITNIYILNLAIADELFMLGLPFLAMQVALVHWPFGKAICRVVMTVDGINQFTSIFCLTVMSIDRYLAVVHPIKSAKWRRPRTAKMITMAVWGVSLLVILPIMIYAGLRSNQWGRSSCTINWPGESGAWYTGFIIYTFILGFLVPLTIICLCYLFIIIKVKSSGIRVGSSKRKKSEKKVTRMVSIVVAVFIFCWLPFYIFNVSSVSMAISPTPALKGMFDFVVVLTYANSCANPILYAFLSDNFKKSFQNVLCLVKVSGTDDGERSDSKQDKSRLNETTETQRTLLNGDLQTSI
# Mus musculus [30] = assay: Antidiabetic activity in po dosed lean C57BL/6N mouse assessed as reduction in dextrose-induced glucose excursion administered 1 hr before dextrose challenge measured by glucose tolerance test; assay type: functional, organism-based; how it was run: as §1
# [31] = Cmax in C57BL/6N mouse at 2 mg/kg, po; assay type: ADME, organism-based; set-up: dose 2 mg/kg, route oral; details: in vivo
# T1 sequence (P30935 whole entry): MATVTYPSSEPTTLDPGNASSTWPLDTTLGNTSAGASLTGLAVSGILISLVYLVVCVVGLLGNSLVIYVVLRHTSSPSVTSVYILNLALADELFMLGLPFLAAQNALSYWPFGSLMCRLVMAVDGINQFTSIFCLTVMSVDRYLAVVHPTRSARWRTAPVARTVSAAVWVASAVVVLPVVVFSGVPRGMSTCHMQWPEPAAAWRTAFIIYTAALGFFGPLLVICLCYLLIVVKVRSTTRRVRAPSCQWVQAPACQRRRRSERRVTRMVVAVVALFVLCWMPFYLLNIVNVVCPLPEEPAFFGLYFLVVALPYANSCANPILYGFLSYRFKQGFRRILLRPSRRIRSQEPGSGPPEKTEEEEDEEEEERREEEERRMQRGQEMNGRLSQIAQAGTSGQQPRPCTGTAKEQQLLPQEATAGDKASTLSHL
compound,measurement,setting,value
c1ccc(-c2c[nH]c([C@H]3Cc4c([nH]c5ccccc45)[C@@H](C4CCOCC4)N3)n2)cc1,IC50,[1],8.9 nM
same,AUC/dose,Mus musculus [2],1.3 µM·h/mg
same,Activity,Mus musculus [3],66%
same,Activity,Mus musculus [4],67%
same,bioavailability,[5],45%
same,Activity,[6],Active
same,Activity,[7],inactive
same,IC50,[8],1.9 µM
same,Activity,[9],44%
same,IC50,[10],> 10 µM
same,IC50,[11],> 10 µM
same,IC50,[12],> 10 µM
same,Activity,Mus musculus [13],26%
same,clearance,[14],15 mL/min/kg
same,IC50,[15],> 1000 nM
same,Activity,Mus musculus [16],50%
same,IC50,[17],22 nM
same,half-life,[18],96 min
same,Activity,Mus musculus [19],78%
same,Activity,Mus musculus [20],inactive
same,IC50,[21],16 nM
same,IC50,[22],> 1000 nM
same,IC50,[23],> 10 µM
same,Activity,Mus musculus [24],58%
same,IC50,[25],> 1000 nM
same,Vd,[26],1.6 L/kg
same,IC50,[27],14 nM
same,Activity,Mus musculus [28],inactive
same,IC50,[29],> 1000 nM
same,Activity,Mus musculus [30],Dose-dependent effect
same,Cmax,[31],840 nM
